Active and inactive are the calls of the source. The rule behind the calls is not given here.
Assays:
Assay type in all cases: functional
[1] = Antagonist activity at melatonin receptor in Xenopus laevis melanophores assessed as reduction of melatonin-induced pigment aggregation
In short: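 Antagonism of the melatonin response in Xenopus laevis melanophores was reported as pIC50. Values are the mean ± SEM of triplicate experiments.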

Xenopus laevis [2] = organism: Xenopus laevis; test: Agonist activity at melatonin receptor in Xenopus laevis melanophores assessed as effect on pigment granule distribution at 100 uM relative to melatonin
In short: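 In Xenopus laevis melanophores, maximal agonist action at 100 µM was expressed as a percentage of the response to 1 nM melatonin. Data come from triplicate experiments.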

Xenopus laevis [3] = organism: Xenopus laevis; test: Agonist activity at melatonin receptor in Xenopus laevis melanophores assessed as effect on pigment granule distribution at 100 uM
In short: (§1)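 Agonist response in Xenopus laevis melanophores was tested up to a highest concentration of 100 µM and reported as pEC50. Values are the mean ± SEM of triplicate experiments.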

[4] = Agonist activity at melatonin receptor in Xenopus laevis melanophores assessed as effect on pigment granule distribution; in short: as §1

Structure (SMILES)	Log IC50 [1]	Activity (Xenopus laevis [2]) [%]	Activity (Xenopus laevis [3])	Log EC50 [4]
COc1ccc2[nH]cc(CCCN=C=S)c2c1	-4.49	–	inactive	–
COc1ccc2c(ccn2CCCN=C=S)c1	-4.91	–	inactive	–
[N-]=[N+]=NCCCc1c[nH]c2ccccc12	-4.79	–	inactive	–
COc1ccc2[nH]cc(CCN=C=S)c2c1	-5.47	–	inactive	–
COc1ccc2[nH]cc(CCN=[N+]=[N-])c2c1	-5.09	–	inactive	–
COc1ccc2[nH]cc(CCNC(C)=O)c2c1 [MELATONIN]	–	–	–	-10.07
S=C=NCCCn1ccc2ccccc21	-4.04	28	–	–
COc1ccc2[nH]cc(CCCN=[N+]=[N-])c2c1	-5.03	–	inactive	–
CC(=O)NCCc1c(Cc2ccccc2)[nH]c2ccccc12 [LUZINDOLE]	-5.61	–	inactive	–

Other lines, results leading:

Log IC50 [1]	Activity (Xenopus laevis [2]) [%]	Activity (Xenopus laevis [3])	Log EC50 [4]	Structure (SMILES)
-4.47	41	–	–	COc1ccc2[nH]c(CCCN=C=S)cc2c1
-4.72	–	inactive	–	[N-]=[N+]=NCCCc1cc2ccccc2[nH]1
-4.81	–	inactive	–	COc1ccc2c(ccn2CCCN=[N+]=[N-])c1
-4.35	38	–	–	S=C=NCCCc1cc2ccccc2[nH]1
-3.92	31	–	–	S=C=NCCCc1c[nH]c2ccccc12
-4.15	–	inactive	–	COc1ccc2[nH]c(CCCN=[N+]=[N-])cc2c1
-4.82	–	inactive	–	[N-]=[N+]=NCCCn1ccc2ccccc21
